# Screening data: PubChem BioAssay, several laboratories
# ZTA DNA inh – blocks Epstein-Barr virus ZTA, an EBNA-1 counter-screen | P03206 | ZTA-DNA binding, fluorescence polarization | inhibition, % at 11 µM | hit rate 0.15% among 320,000 | AID 2234; in the data active = inhibition above about 33%
# Target sequence (P03206 whole entry, looked up): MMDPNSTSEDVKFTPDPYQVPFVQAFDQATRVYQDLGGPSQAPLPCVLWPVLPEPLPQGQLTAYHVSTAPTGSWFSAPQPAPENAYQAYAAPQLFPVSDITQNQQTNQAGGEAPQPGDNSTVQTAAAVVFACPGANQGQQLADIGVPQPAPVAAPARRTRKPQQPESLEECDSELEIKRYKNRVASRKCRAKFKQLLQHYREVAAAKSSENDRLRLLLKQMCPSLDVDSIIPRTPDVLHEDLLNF
# EBNA-1 inhibitor – blocks EBNA-1 binding to DNA; hit rate 0.34% among 300,000; inhibition, % at 14.8 µM; AID 1950; EBNA-1 DNA binding, fluorescence polarization; in the data active = inhibition above about 28%
# FGF22 binding – shifts melting point of recombinant human FGF22; AID 651658; Q9HCT0; hit rate 1.5% among 340,000; recombinant FGF22 thermal shift, SYPRO orange fluorescence; percent of sucrose octasulfate shift, DMSO zero; activity (Tm shift, normalised), % at 9.99 µM;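 active = mean Tm shift, scaled 0 neutral to 100 positive control, at about 1.3% or above, every replicate too, limit read from the data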
# Target sequence (Q9HCT0 whole entry, looked up): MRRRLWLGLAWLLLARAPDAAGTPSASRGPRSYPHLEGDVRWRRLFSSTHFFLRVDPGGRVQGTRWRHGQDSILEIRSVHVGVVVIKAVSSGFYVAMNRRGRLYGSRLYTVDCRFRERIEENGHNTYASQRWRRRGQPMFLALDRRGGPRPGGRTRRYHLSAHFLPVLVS
# NS3 helicase inh – inhibitors of Hepatitis C virus NS3 helicase. hit rate 0.56% among 290,000. inhibition, % at 10.9 µM. NS3 helicase DNA unwinding, Cy5 molecular beacon fluorescence;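 active = inhibition above the mean of all tested compounds plus 3 SD, set per campaign, cut at about 35% in these data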;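 note: 0% = DMSO wells and 100% = thioflavine S control wells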
#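 Assay system – hepatitis C virus NS3 helicase domain fragment enzyme · Buffer or medium – MOPS pH 6.5, MgCl2, DTT, Tween20, BSA · Reagent – Cy5/quencher beacon DNA duplex and ATP to start · Compound – single 10.9 µM dose · Timing – 1 h at 25 °C · Technique – Cy5 beacon fluorescence read at start and 1 h · Measure – % inhibition of unwinding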
# NR3A LBD binder – modulators (binders) of human NR3A ligand-binding domain; NR3A LBD differential scanning fluorimetry, Tm shift; 0% = protein alone, 100% = glycine-bound protein; Tm shift relative to glycine control, % at 25 µM; hit rate 2.5% among 340,000;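 active = melting temperature shift of at least 10% of the positive control shift, at one fixed dose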
# FID counter – fluorescent intercalator displacement, NS3 helicase counter-screen | AID 1845 | inhibition, % at 7.9 µM | hit rate 0.17% among 290,000 | DNA fluorescent intercalator displacement, fluorescence; in the data active = inhibition above about 37%;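 note: 0% = vehicle and 100% = reference compound; higher means more ethidium bromide displaced from hairpin DNA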
# Active calls of the source: *; · = not tested or not shown. The list is not random: actives were taken first. Their share in the collection is about 3.6%.
SMILES,ZTA DNA inh,EBNA-1 inhibitor,FGF22 binding,NS3 helicase inh,NR3A LBD binder,FID counter
NS(=O)(=O)c1ccc(NC(=O)COC(=O)c2cn(-c3ccccc3)nc2-c2ccccc2)cc1,-8,12,1,5,22*,-8
CO[C@H]1CN(C)C(=O)c2cc(NS(=O)(=O)c3ccccc3F)ccc2OC[C@H](C)NC[C@H]1C,·,·,0,·,·,·
C=CCNC(=O)C1CC2Cn3c(nc4cc5ccccc5cc43)C2N1C (configuration not stated),-9,8,0,·,12*,·
COc1cc(NC(=O)c2cccc([N+](=O)[O-])c2)ccc1NC(=O)c1ccco1,-6,2,44*,9,27*,4
CC(C)(O)CC[C@@H](O)[C@](C)(O)C1CC[C@@]2(O)C3=CC(=O)[C@@H]4C[C@@H](O)[C@@H](O)C[C@]4(C)C3CC[C@]12C (some centres not stated),·,·,0,·,10*,·
O=C(O)c1ccc(N/N=C/c2ccnc3ccccc23)cc1,-2,-11,0,-9,-6,2
CC(=O)Nc1ccc(S(=O)(=O)Nc2nc3ccccc3nc2N2CCCCCC2)cc1,-3,-3,·,-13,-5,-18
COc1cccc(-c2ccc3n(c2=O)C[C@@H]2[C@@H](CO)[C@H](C(=O)NC4CCCC4)[C@H]3N2C)c1,·,·,0,·,·,·
Cc1ccc(N(CC(=O)Nc2ccc(F)c(Cl)c2)S(=O)(=O)c2c(C)noc2C)cc1,12,2,·,2,11*,2
CCN(CCn1cccn1)C(=O)CC1C(=O)NCCN1Cc1cc(OC)cc(OC)c1 (configuration not stated),-1,2,44*,-2,1,-16
O=C(NC1=NCCS1)c1ccc(F)c(S(=O)(=O)N2CCOCC2)c1,·,·,0,·,-1,·
NC(N)=N/N=C/c1cccc([N+](=O)[O-])c1O,12,11,43*,11,-4,5
O=C(Nc1ccc(O)c(-c2nc3ccccc3s2)c1)c1cccs1,1,10,0,-5,26*,1
COc1ccc(C(=O)/C(C#N)=N/Nc2ccc([N+](=O)[O-])cc2)cc1,0,12,0,0,17*,1
CCCCC(=O)Nc1nnc(CCOC)s1,13,-14,43*,-28,0,-7
CCN(c1ccccc1)S(=O)(=O)c1ccc(OC)c(NC(=O)c2ccccc2OC)c1,·,·,0,·,-1,·
O=C(CSc1nnc(-c2ccc(Br)cc2)o1)Nc1cccc(C(=O)O)c1,12,0,0,4,-2,-42
CC(=O)Nc1ccc(Nc2nccc(C)n2)cc1,·,·,0,·,·,·
Cc1cccc(OCC(=O)N/N=C/c2cn[nH]c2-c2ccc(Cl)c(Cl)c2)c1,14,-1,·,-12,27*,-10
CCOc1ccc(NC(=O)COc2ccc(-n3cnnn3)cc2)cc1,-10,·,0,·,-7,·
COc1ccc(NC(=O)c2cc(S(=O)(=O)N3CCc4ccccc43)cn2C)c(OC)c1,-4,-6,·,-31,2,-33
Cc1ccc(C23CC4CC(CC(C(=O)NC(C)C)(C4)C2)C3)cc1,-9,-1,0,-5,2,-33
CC(=O)N(C)C[C@@H]1Oc2ncc(C#Cc3ccccc3)cc2C(=O)N([C@H](C)CO)C[C@H]1C,·,·,0,·,·,·
C[C@H](CO)N1C[C@H](C)[C@@H](CN(C)C(=O)Cc2ccccc2)Oc2ncc(-c3ccc(F)cc3)cc2C1=O,·,·,0,·,·,·
CC(C)(C)OC(=O)N1CCOCCOCCN(C(=O)OC(C)(C)C)CCOCCOCC1,-1,-9,·,4,705*,-39
CCOc1ccc(/C=N/NC(=O)c2nnn(-c3nonc3N)c2-c2cccs2)cc1,-4,-8,0,-7,13*,-21
CC(C)(C)c1ccc(C(=O)OC/C(O)=C(\C#N)c2nc3ccccc3s2)cc1,22,11,0,14,17*,-5
Cc1cccc(COc2ccc(/C=N/NC(=O)c3nnn(-c4nonc4N)c3C)cc2)c1,-7,-4,0,5,4,-5
Cc1cccc(NC(=O)c2nc[nH]c2C(=O)Nc2cccc(C)c2)c1,3,-1,0,-3,-9,-3
